Assay results pooled from the literature.
Lines come from different studies, so protocols differ.
Organism: Pseudomonas aeruginosa
Effect on: microbial growth

For `Fc1ccc(-c2nc3ccccc3n2Cc2ccccc2)cc1`, the MIC was 128 µg/mL (broth dilution; ATCC27853).
The MIC of `CC(C)Oc1c(NC(=O)c2ccc(NC(=O)[C@H](CC(N)=O)NC(=O)c3ccc(NC(=O)c4ccc(F)cc4)cc3)cc2)ccc(C(=O)Nc2ccc(C(=O)O)cc2)c1O` is reported as over 64 µg/mL (PA14).
For `CC1NC(=O)C(C(=O)NC(C(=O)NC2C(=O)N3C2SC(C)(C)C3C(=O)O)c2ccccc2)=C1O` (stereo not shown), the MIC was 50 µg/mL.
With `O=[N+]([O-])c1ccc(O)c2ncccc12` the MIC was 16 µg/mL (broth dilution; ATCC27853).
`CC(C)Oc1c(NC(=O)c2ccc(NC(=O)[C@H](CC(N)=O)NC(=O)c3cccc(NC(=O)c4ccc(C#N)cc4)c3)cc2)ccc(C(=O)Nc2ccc(C(=O)O)cc2)c1O` gave an MIC of over 64 µg/mL (PA14).
`COc1cccc(NCc2ccc(Oc3ccccn3)cc2)c1` has an MIC of over 25 µg/mL.
With `CN(C)[C@@H]1C(O)=C(C(N)=O)C(=O)[C@@]2(O)C(O)=C3C(=O)c4c(O)c(-c5ccccc5)nc(Cl)c4C[C@H]3C[C@@H]12.Cl` the MIC was over 32 µg/mL (broth dilution; ATCC27853).
`Cc1cc(=O)[nH]n1C(=O)c1ccc(-n2c(C)ccc2C)cc1` gave an MIC of 250 µg/mL (broth dilution; ATCC10145; 18 h).
`CN(C)[C@@H]1C(O)=C(C(N)=O)C(=O)[C@@]2(O)C(O)=C3C(=O)c4c(cc5ccc(CN(C)S(C)(=O)=O)cc5c4O)C[C@H]3C[C@@H]12` has an MIC of 32 µg/mL (broth dilution; ATCC27853).
`COc1c(C)c(OC(=O)c2ccccc2)c(C)c(O)c1C(=O)/C=C/c1ccccc1` gave an MIC of 5000 µg/mL (broth dilution; ATCC27853).
With `O=C(CCCCCCCC[P+](c1ccccc1)(c1ccccc1)c1ccccc1)Nc1ccc(O)c(O)c1.[Br-]` the MIC was over 32 µg/mL (broth dilution; ATCC27853; 18 h).
For `CC(=O)NC1CN(Cc2ccc3cc4c(c(O)c3c2)C(=O)C2=C(O)[C@]3(O)C(=O)C(C(N)=O)=C(O)[C@@H](N(C)C)[C@@H]3C[C@@H]2C4)C1`, the MIC was 32 µg/mL (broth dilution; ATCC27853).
`CCCNc1nc(Cl)c2c(c1O)C(=O)C1=C(O)[C@]3(O)C(=O)C(C(N)=O)=C(O)[C@@H](N(C)C)[C@@H]3C[C@@H]1C2.Cl.Cl.Cl` gave an MIC of 32 µg/mL (broth dilution; ATCC27853).
With `CC(C)Oc1c(NC(=O)c2ccc(NC(=O)[C@H](CC(N)=O)NC(=O)c3ccc(NC(=O)c4ccc(C#N)cc4)cc3)cc2)ccc(C(=O)Nc2cc(C(=O)O)n(C)c2)c1O` the MIC was over 64 µg/mL (PA14).
`CCn1cc(C(=O)O)c(=O)c2cc(F)c(N3CCNCC3)cc21` has an MIC of 2 µM (broth dilution; ATCC9027).
`COc1c(C)c(OS(=O)(=O)c2ccc3ccccc3c2)c(C)c(O)c1C(=O)/C=C/c1ccccc1` has an MIC of 5000 µg/mL (broth dilution; ATCC27853).
`Cc1cccc2nc(-c3ccc([N+](=O)[O-])o3)[nH]c12` has an MIC of over 64 µg/mL (broth dilution; ATCC27853).
With `CCCCCCC/C=C/C(=O)N1C(=O)/C(=C(\O)CCCC)C(=O)C1CC(C)C` (stereo not shown) the MIC was over 200 µg/mL (PA01).
For `CCCCCCC#Cc1cncc(-c2nnc(SCc3ccc([N+](=O)[O-])o3)n2C)c1`, the MIC was at least 20 µg/mL.
The MIC of `C/C(=C\c1ccc(C#N)cc1)C(=O)Nc1ccc(C(=O)N[C@@H](CC(N)=O)C(=O)Nc2ccc(C(=O)Nc3ccc(C(=O)Nc4ccc(C(=O)O)cc4)c(O)c3OCC(C)C)cc2)cc1` is reported as over 64 µg/mL (PA14).
For `CCCCCCC/C=C/C(=O)N1CC(=O)/C(=C(\C)O)C1=O`, the MIC was 200 µg/mL (PA01).
The MIC of `CN(C)c1nc(NC(=O)CNC(C)(C)C)c(O)c2c1C[C@H]1C[C@H]3[C@H](N(C)C)C(O)=C(C(N)=O)C(=O)[C@@]3(O)C(O)=C1C2=O.Cl` is reported as over 32 µg/mL (broth dilution; ATCC27853).
For `COc1ccc(NCc2ccc(Oc3ccccn3)cc2)cc1`, the MIC was over 25 µg/mL.
`CC1(C)SC2C(NC(=O)C(NC(=O)C3=C(O)C4CCCN4C3=O)c3ccccc3)C(=O)N2C1C(=O)O` (stereo not shown) has an MIC of 50 µg/mL.
The MIC of `CN(C)CCCNc1nc(Cl)c2c(c1O)C(=O)C1=C(O)[C@]3(O)C(=O)C(C(N)=O)=C(O)[C@@H](N(C)C)[C@@H]3C[C@@H]1C2.Cl` is reported as over 32 µg/mL (broth dilution; ATCC27853).
The MIC of `CC(C)Oc1c(NC(=O)c2ccc(NC(=O)[C@H](CC(N)=O)NC(=O)c3ccc(C#Cc4ccc(C#N)cc4)cc3)cc2)ccc(C(=O)Nc2ccc(C(=O)O)cc2)c1O` is reported as over 64 µg/mL (PA14).
`O=C1NN=C(N=Cc2ccc(O)cc2O)C1=NNn1c(-c2ccccc2)nc2ccccc2c1=O` gave an MIC of 53.5 µM (broth dilution; 24 h).
`CC(C)Oc1c(N)ccc(C(=O)Nc2ccc(C(=O)N[C@@H](CC(N)=O)C(=O)Nc3ccc(C(=O)Nc4ccc(C(=O)Nc5ccc(C(=O)O)cc5)c(O)c4OC(C)C)cc3)cc2)c1O` gave an MIC of 32 µg/mL (PA14).
`Cc1ccc(C)n1-c1ccc(-c2nnc(-c3ccc(O)cc3)[nH]2)cc1` has an MIC of 250 µg/mL (broth dilution; ATCC10145; 18 h).
`CC(C)Oc1c(NC(=O)c2ccc(NC(=O)[C@H](CC(N)=O)NC(=O)c3ccc(NC(=O)c4ccc(C#N)cc4)cc3)cc2)ccc(C(=O)Nc2ccncc2)c1O` has an MIC of over 64 µg/mL (PA14).
`O=C(Nc1ccc(S(=O)(=O)c2nccs2)cc1)c1cc(N=Nc2nccs2)ccc1O` gave an MIC of 100 µg/mL (broth dilution).
With `CC1(C)S[C@@H]2[C@H](NC(=O)C(C(=O)O)c3ccccc3)C(=O)N2[C@H]1C(=O)O` (stereo partly shown) the MIC was over 200 µM (broth dilution; CMCC10104).
With `O=C1NN=C(N=Cc2ccccc2O)C1=NNn1c(-c2ccccc2)nc2ccccc2c1=O` the MIC was 111 µM (broth dilution; 24 h).
`Cc1cc(C)n(C(=O)c2ccc(-n3c(C)ccc3C)cc2)n1` gave an MIC of 250 µg/mL (broth dilution; ATCC10145; 18 h).
`O=C(CCCCCCCC[P+](c1ccccc1)(c1ccccc1)c1ccccc1)Nc1cc(O)c(O)c(O)c1.[Br-]` has an MIC of over 32 µg/mL (broth dilution; ATCC27853; 18 h).
`C/C(=C\c1ccc(C#N)cc1)C(=O)Nc1ccc(C(=O)N[C@@H](CC(N)=O)C(=O)Nc2ccc(C(=O)Nc3ccc(C(=O)Nc4ccc(C(=O)O)cc4)c(O)c3OC(C)C)cc2)cc1` gave an MIC of 1 µg/mL (PA14).
With `CNC(C)C1CCC(N)C(OC2C(N)CC(N)C(OC3OCC(C)(O)C(NC)C3O)C2O)O1` (stereo not shown) the MIC was 4 µg/mL (broth dilution; PAO1).
